Experimental data as given in PMC10432884 (Clinical and Translational Science, 2023).
Where two headings read alike, the source gives them in different places.

Columns and labels:
[1] = SAD phase pharmacokinetics; assay type: in vivo, human; settings: for AUC(0-t) / Tmax / AUC(0-inf) / Cmax / half-life: human, plasma, oral; for AUC(0-t): AUClast; for AUC(0-inf): AUCinf; for Cmax: C max
Method in brief: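 Single oral doses of 0.3–50 mg after ≥10 h fast. Plasma (K-EDTA) was sampled predose and […]; urine was collected for 48 h. Assay was validated LC-MS/MS (plasma LLOQ 1.00 ng/mL; below-LLOQ set to 0). AUClast, Cmax and Tmax were derived at all doses; AUCinf, clearance and t1/2 from 10 mg upward. Urinary excretion and renal clearance were also derived. Steady-state time was estimated from these SAD data.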

healthy subjects [2] = experiment: SAD phase blood pressure; assay type: in vivo, human; settings: for Mean SBP, LSMs difference from placebo: over 48 h
healthy subjects [3] = experiment: MAD phase blood pressure; assay type: in vivo, human
Method in brief: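 Double-blind MAD phase: four cohorts of 10 healthy subjects, randomized 4:1 to oral tablet (2, 5, 10, 15 mg) or placebo q.d. for 14 days after ≥10 h fast. BP and pulse were recorded predose daily and at 1, 2, 4, 6, 12 h on days 1, 2 and 14. Orthostatic BP was taken 24 and 48 h after the last dose. ANCOVA (treatment, time, treatment×time; random subject; predose covariate) gave LSM differences versus placebo with 95% CI.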

healthy subjects [4] = experiment: SAD phase CNS test battery; assay type: in vivo, human
healthy subjects [5] = experiment: First-in-human trial, all phases: overall safety and tolerability; assay type: in vivo
Method in brief: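 Safety covered all dosed subjects in the SAD, MAD and FI phases: AEs (MedDRA 21.1), concomitant medication, vital signs, ECGs, physical exams and safety labs. BP was taken after 5 min supine, then ≥1 min sitting and 1–3 min standing. Orthostasis was defined as an SBP fall ≥20 mmHg or DBP fall ≥10 mmHg within 3 min standing. TEAEs were summarized by treatment, organ class, severity and drug-relatedness.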

healthy subjects [6] = tested on: healthy subjects
rodents [7] = settings: treated rodents; cited from earlier work
rodents [8] = settings: in vivo; cited from earlier work
[9] = both, 10 mg, GeoMean, SAD 10 mg
[10] = SAD pooled zagociguat group (n = 42)

Fc1ccccc1Cc1nc(-c2nc(C(F)(F)F)n[nH]2)cn2ccnc12 [zagociguat, 8‐(2‐fluorobenzyl)‐6‐(3‐(trifluoromethyl)‐1H‐1,2,4‐triazol‐5‐yl)imidazo[1,2‐a]pyrazine]
Dose level from which detectable in urine ([1]; SAD): 10 mg | AUC(0-t) ([1]; both, 3 mg, GeoMean, SAD 3 mg): 11.4 µg·h/mL | AUC(0-t) ([1]; both, 3 mg, Median, SAD 3 mg): 11.2 µg·h/mL | Tmax ([1]; both, 3 mg, T max, Median, SAD 3 mg): 2.1 h | AUC(0-inf) [1, 9]: 92.3 µg·h/mL | AUC(0-inf) ([1]; both, 10 mg, Median, SAD 10 mg): 95 µg·h/mL | AUC(0-t) [1, 9]: 57.6 µg·h/mL | AUC(0-t) ([1]; both, 10 mg, Median, SAD 10 mg): 57.9 µg·h/mL | Cmax [1, 9]: 1190 ng/mL | Cmax ([1]; both, 10 mg, Median, SAD 10 mg): 1290 ng/mL | Tmax ([1]; both, 10 mg, T max, Median, SAD 10 mg): 3.5 h | half-life ([1]; both, 10 mg, t 1/2, GeoMean, SAD 10 mg): 63.4 h | half-life ([1]; both, 10 mg, t 1/2, Median, SAD 10 mg): 64.8 h | Cmax ([1]; both, 20 mg, GeoMean, SAD 20 mg): 2190 ng/mL | AUC(0-t) ([1]; 0.3 mg, GeoMean, SAD 0.3 mg): 1.06 µg·h/mL | AUC(0-t) ([1]; 0.3 mg, Median, SAD 0.3 mg): 1.09 µg·h/mL | Cmax ([1]; 0.3 mg, GeoMean, SAD 0.3 mg): 40 ng/mL | Cmax ([1]; 0.3 mg, Median, SAD 0.3 mg): 40.5 ng/mL | Tmax ([1]; 0.3 mg, T max, Median, SAD 0.3 mg): 0.8 h | AUC(0-t) ([1]; 1 mg, GeoMean, SAD 1 mg): 4.34 µg·h/mL | AUC(0-t) ([1]; 1 mg, Median, SAD 1 mg): 4.46 µg·h/mL | Cmax ([1]; 1 mg, GeoMean, SAD 1 mg): 142 ng/mL | Cmax ([1]; 1 mg, Median, SAD 1 mg): 150 ng/mL | Tmax ([1]; 1 mg, T max, Median, SAD 1 mg): 1 h | Cmax ([1]; 3 mg, GeoMean, SAD 3 mg): 373 ng/mL | Cmax ([1]; 3 mg, Median, SAD 3 mg): 372 ng/mL | AUC(0-inf) ([1]; 20 mg, GeoMean, SAD 20 mg): 194 µg·h/mL | AUC(0-inf) ([1]; 20 mg, Median, SAD 20 mg): 180 µg·h/mL | AUC(0-t) ([1]; 20 mg, GeoMean, SAD 20 mg): 167 µg·h/mL | AUC(0-t) ([1]; 20 mg, Median, SAD 20 mg): 158 µg·h/mL | Cmax ([1]; 20 mg, Median, SAD 20 mg): 2260 ng/mL | Tmax ([1]; 20 mg, T max, Median, SAD 20 mg): 4 h | half-life ([1]; 20 mg, t 1/2, GeoMean, SAD 20 mg): 67.1 h | half-life ([1]; 20 mg, t 1/2, Median, SAD 20 mg): 68 h | AUC(0-inf) ([1]; 30 mg, GeoMean, SAD 30 mg): 272 µg·h/mL | AUC(0-inf) ([1]; 30 mg, Median, SAD 30 mg): 288 µg·h/mL | AUC(0-t) ([1]; 30 mg, GeoMean, SAD 30 mg): 251 µg·h/mL | AUC(0-t) ([1]; 30 mg, Median, SAD 30 mg): 273 µg·h/mL | Cmax ([1]; 30 mg, GeoMean, SAD 30 mg): 3370 ng/mL | Cmax ([1]; 30 mg, Median, SAD 30 mg): 3650 ng/mL | Tmax ([1]; 30 mg, T max, Median, SAD 30 mg): 4.5 h | half-life ([1]; 30 mg, t 1/2, GeoMean, SAD 30 mg): 65.7 h | half-life ([1]; 30 mg, t 1/2, Median, SAD 30 mg): 62.2 h | AUC(0-inf) ([1]; 50 mg, GeoMean, SAD 50 mg): 478 µg·h/mL | AUC(0-inf) ([1]; 50 mg, Median, SAD 50 mg): 471 µg·h/mL | AUC(0-t) ([1]; 50 mg, GeoMean, SAD 50 mg): 425 µg·h/mL | AUC(0-t) ([1]; 50 mg, Median, SAD 50 mg): 427 µg·h/mL | Cmax ([1]; 50 mg, GeoMean, SAD 50 mg): 5730 ng/mL | Cmax ([1]; 50 mg, Median, SAD 50 mg): 5820 ng/mL | Tmax ([1]; 50 mg, T max, Median, SAD 50 mg): 5 h | half-life ([1]; 50 mg, t 1/2, GeoMean, SAD 50 mg): 57 h | half-life ([1]; 50 mg, t 1/2, Median, SAD 50 mg): 57.3 h | half-life ([1]; Mean t 1/2, range, single administrations of 10–50 mg): 57 to 68 h | Tmax ([1]; Median T max, range, SAD doses of 0.3–3 mg): 0.5 to 2.1 h | Tmax ([1]; Median T max, range, SAD doses of 10–50 mg): 3.5 to 5 h | Estimated time to steady-state ([1]; preliminary PK data from the SAD phase): 11 days | Mean SBP, LSMs difference from placebo (healthy subjects [2]; SAD 3 mg, 95% CI: −9.8, −0.1, p = 0.047): −4.9 mmHg | Mean SBP, LSMs difference from placebo (healthy subjects [2]; SAD 50 mg, 95% CI: −10.0, −0.5, p = 0.032): −5.2 mmHg | DBP change (healthy subjects [2]; SAD all dose groups): no decreases | SBP change (healthy subjects [2]; SAD other dose groups (1, 10, 20, 30 mg)): No decreases | Mean DBP, LSMs difference from placebo (healthy subjects [3]; MAD 2 mg q.d., over 14 days, 95% CI: −10.9, −1.3, p = 0.015): −6.1 mmHg | Mean SBP, LSMs difference from placebo (healthy subjects [3]; MAD 2 mg q.d., over 14 days, 95% CI: −11.6, −0.6, p = 0.032): −6.1 mmHg | DBP, maximum difference from placebo (healthy subjects [3]; MAD 5 mg q.d., day 14, 95% CI: −13.0, −2.0, p = 0.009): −7.5 mmHg | Mean DBP, LSMs difference from placebo (healthy subjects [3]; MAD 5 mg q.d., over 14 days, 95% CI: −11.0, −1.4, p = 0.014): −6.2 mmHg | SBP or DBP change (healthy subjects [3]; MAD 10 and 15 mg groups): No decreases | Reduction in mean diastolic blood pressure (healthy subjects [3]; maximum over dose groups): up to 7.5 mmHg | Reduction in mean systolic blood pressure (healthy subjects [3]; maximum over dose groups): up to 6.1 mmHg | pEEG and CNS tests, differences between placebo and zagociguat groups (healthy subjects [4]): No dose‐dependent or consistent statistically significant differences | Severity of observed TEAEs (healthy subjects [5]; across all study phases): mild and transient | Tolerability (healthy subjects [5]; all doses evaluated, all study phases): well‐tolerated | Bleeding time and bleeding events (healthy subjects [5]; all phases): no increases in bleeding time nor any bleeding events | Deaths or other serious AEs (healthy subjects [5]; all study phases): No deaths or other serious AEs | Subjects discontinued from study drug due to ≥1 TEAE (healthy subjects [6]; SAD 0.3 mg (n = 6)): 0 n | Subjects with ≥1 SAE (healthy subjects [6]; SAD 0.3 mg (n = 6)): 0 n | Subjects with ≥1 TEAE (healthy subjects [6]; SAD 0.3 mg (n = 6)): 2 (33.3%) n (%) | Subjects with ≥1 study drug related TEAE (healthy subjects [6]; SAD 0.3 mg (n = 6)): 2 n | TEAEs (healthy subjects [6]; SAD 0.3 mg (n = 6)): 5 n | Subjects discontinued from study drug due to ≥1 TEAE (healthy subjects [6]; SAD 1 mg (n = 6)): 0 n | Subjects with ≥1 SAE (healthy subjects [6]; SAD 1 mg (n = 6)): 0 n | Subjects with ≥1 TEAE (healthy subjects [6]; SAD 1 mg (n = 6)): 2 (33.3%) n (%) | Subjects with ≥1 study drug related TEAE (healthy subjects [6]; SAD 1 mg (n = 6)): 1 n | TEAEs (healthy subjects [6]; SAD 1 mg (n = 6)): 5 n | Orthostatic hypotension TEAE (healthy subjects [6]; SAD 3 mg): One | Subjects discontinued from study drug due to ≥1 TEAE (healthy subjects [6]; SAD 3 mg (n = 6)): 0 n | Subjects with ≥1 SAE (healthy subjects [6]; SAD 3 mg (n = 6)): 0 n | Subjects with ≥1 TEAE (healthy subjects [6]; SAD 3 mg (n = 6)): 3 (50.0%) n (%) | Subjects with ≥1 study drug related TEAE (healthy subjects [6]; SAD 3 mg (n = 6)): 2 n | TEAEs (healthy subjects [6]; SAD 3 mg (n = 6)): 7 n | Subjects discontinued from study drug due to ≥1 TEAE (healthy subjects [6]; SAD 10 mg (n = 6)): 0 n | Subjects with ≥1 SAE (healthy subjects [6]; SAD 10 mg (n = 6)): 0 n | Subjects with ≥1 TEAE (healthy subjects [6]; SAD 10 mg (n = 6)): 2 (33.3%) n (%) | Subjects with ≥1 study drug related TEAE (healthy subjects [6]; SAD 10 mg (n = 6)): 2 n | TEAEs (healthy subjects [6]; SAD 10 mg (n = 6)): 7 n | Subjects discontinued from study drug due to ≥1 TEAE (healthy subjects [6]; SAD 20 mg (n = 6)): 0 n | Subjects with ≥1 SAE (healthy subjects [6]; SAD 20 mg (n = 6)): 0 n | Subjects with ≥1 TEAE (healthy subjects [6]; SAD 20 mg (n = 6)): 3 (50.0%) n (%) | Subjects with ≥1 study drug related TEAE (healthy subjects [6]; SAD 20 mg (n = 6)): 2 n | TEAEs (healthy subjects [6]; SAD 20 mg (n = 6)): 5 n | Subjects discontinued from study drug due to ≥1 TEAE (healthy subjects [6]; SAD 30 mg (n = 6)): 0 n | Subjects with ≥1 SAE (healthy subjects [6]; SAD 30 mg (n = 6)): 0 n | Subjects with ≥1 TEAE (healthy subjects [6]; SAD 30 mg (n = 6)): 5 (83.3%) n (%) | Subjects with ≥1 study drug related TEAE (healthy subjects [6]; SAD 30 mg (n = 6)): 5 n | TEAEs (healthy subjects [6]; SAD 30 mg (n = 6)): 13 n | Subjects with gastrointestinal (GI)-related TEAEs (healthy subjects [6]; SAD 50 mg (4/6 subjects)): 66.7% | Subjects discontinued from study drug due to ≥1 TEAE (healthy subjects [6]; SAD 50 mg (n = 6)): 0 n | Subjects with ≥1 SAE (healthy subjects [6]; SAD 50 mg (n = 6)): 0 n | Subjects with ≥1 TEAE (healthy subjects [6]; SAD 50 mg (n = 6)): 5 (83.3%) n (%) | Subjects with ≥1 study drug related TEAE (healthy subjects [6]; SAD 50 mg (n = 6)): 3 n | TEAEs (healthy subjects [6]; SAD 50 mg (n = 6)): 15 n | Subjects with gastrointestinal (GI)-related TEAEs (healthy subjects [6]; SAD all cohorts except 50 mg (1/6 subjects each)): 16.7% | Subjects with at least one dizziness TEAE (healthy subjects [6]; SAD all zagociguat-treated subjects (8 of 42), none on placebo): 19.0% | Subjects discontinued from study drug due to ≥1 TEAE (healthy subjects [6]; [10]): 0 n | Subjects with ≥1 SAE (healthy subjects [6]; [10]): 0 n | Subjects with ≥1 TEAE (healthy subjects [6]; [10]): 22 (52.4%) n (%) | Subjects with ≥1 study drug related TEAE (healthy subjects [6]; [10]): 17 n | TEAEs (healthy subjects [6]; [10]): 57 n | Tolerability (healthy subjects [6]; single doses up to 50 mg): well‐tolerated with no safety signals | cGMP concentrations in CSF (rodents [7]): increases in cGMP concentrations | qEEG gamma band power (rodents [8]): increased gamma band power
